Measured values collected from several papers.
Protocols differ between the studies behind these lines.
SLC6A4: Sodium-dependent serotonin transporter (SLC6A4, Homo sapiens, UniProt P31645)
rep main protease: Replicase polyprotein 1ab, main protease (rep, Porcine epidemic diarrhea virus, UniProt P0C6Y4)
rep papain-like protease: Replicase polyprotein 1ab, papain-like protease (rep, Porcine epidemic diarrhea virus, UniProt P0C6Y4)

| Structure (SMILES) | target | effect on | action | method | concentration | inhibition |
| --- | --- | --- | --- | --- | --- | --- |
| NC/C(=C\F)COc1cccc(Cn2c(=S)[nH]c(=O)c3[nH]cnc32)c1 | SLC6A4 | ligand displacement | – | radioligand | 10 µM | < 50% |
| CSc1ccccc1C(=O)NCc1cc(O)c(O)c(Br)c1 | rep main protease | enzyme activity | inhibitor | FRET | 10 µM | 13.9% |
| Cc1cc(O)c(-c2ccc([C@@H](C)CN(C)C)cc2)c2c1[nH]c(=O)c1sccc12 | STE20-related kinase adapter protein alpha (STRADA, Homo sapiens, UniProt Q7RTN6) | enzyme activity | inhibitor | – | 0.1 µM | 14.8% |
| CCOC(=O)[C@@]12C[C@@H]1[C@@H](n1cnc3c(Nc4ccccc4)nc(I)nc31)[C@H](O)[C@@H]2O | SLC6A4 | ligand displacement | – | radioligand | 10 µM | -12% |
| Cc1cc(F)cc2c(CCC(=O)N[C@@H]3C(=O)NC[C@H]3O)c(-c3ccc(F)cc3)[nH]c12 | SLC6A4 | cell-free assay | – | – | 10 µM | 8% |
| C#Cc1cc(-c2cc(Nc3nc(N[C@@H](C)c4ccc(F)cn4)ncc3Cl)n[nH]2)ccc1C=O | Rhodopsin kinase GRK7 (GRK7, Homo sapiens, UniProt Q8WTQ7) | enzyme activity | inhibitor | – | 0.2 µM | 63% |
| CCOC(=O)[C@@]12C[C@@H]1[C@@H](n1cnc3c(NCc4cccc(Cl)c4)nc(I)nc31)[C@H](O)[C@@H]2O | SLC6A4 | ligand displacement | – | radioligand | 10 µM | -5% |
| Cc1ccccc1C(=O)NCc1cc(O)c(O)c(Br)c1 | rep papain-like protease | enzyme activity | inhibitor | FRET | 10 µM | 115% |
| CCOC(=O)[C@@]12C[C@@H]1[C@@H](n1cnc3c(NCCCCc4ccccc4)nc(C#Cc4ccc(Cl)s4)nc31)[C@H](O)[C@@H]2O | SLC6A4 | ligand displacement | – | radioligand | 10 µM | 16% |
| COc1ccc(CNC(=O)c2ccc(Br)cc2)cc1OC | rep papain-like protease | enzyme activity | inhibitor | FRET | 10 µM | 66.1% |
| CCN1/C(=C/C(C)=O)Sc2ccc(F)cc21 | D(1A) dopamine receptor (DRD1, Homo sapiens, UniProt P21728) | ligand displacement | – | radioligand | 10 µM | 7.04% |
| CC(C)C(C(=O)NCc1cc(O)c(O)c(Br)c1)c1ccc(Cl)cc1 (stereo not drawn) | rep main protease | enzyme activity | inhibitor | FRET | 10 µM | 41.9% |
| CCOC(=O)[C@@]12C[C@@H]1[C@@H](n1cnc3c(NC4CC4)nc(C#Cc4ccc(Cl)s4)nc31)[C@H](O)[C@@H]2O | SLC6A4 | ligand displacement | – | radioligand | 10 µM | 15% |
| O=C(NCc1cc(O)c(O)c(Br)c1)c1ccccc1 | rep main protease | enzyme activity | inhibitor | FRET | 10 µM | 74.8% |
| N#C[C@@]12C[C@@H]1[C@@H](n1cnc3c(Nc4ccccc4)nc(I)nc31)[C@H](O)[C@@H]2O | SLC6A4 | ligand displacement | – | radioligand | 10 µM | 3% |
